Results reported in ChEMBL document CHEMBL1122545, “N2-(4-Substituted-2,6-dichlorophenyl)-N1,N1-dimethylformamidines as antihypertensive and diuretic agents” (J Med Chem, 1984).

Tests used:
Rattus norvegicus [1] = test: Antihypertensive activity in SH rats, and mean arterial blood pressure was reported at a dose of 25 mg/Kg; assay type: functional, Artery
How it was run: (§1)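 Male SH rats (Okamoto strain), 16 weeks old, dosed orally by gavage with compound dispersed in 3% starch in normal saline at 2 mL/kg. Oral normal saline load, then individual metabolism cages; 0-5 h urine collected, Na+ and K+ measured by flame photometry. Rats redosed at 24 h without the saline load. MABP and HR taken by femoral arterial puncture under local anesthetic 4 h after the second dose.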

Rattus norvegicus [2] = test: Diuretic activity was determined in SH rats expressed as K(+) (potassium) excreted in milli euivalents was reported for a duration of 5 hours after administration of a dose of 100 mg/Kg.; conditions: in vivo
[3] = (§2) Diuretic activity was determined expressed as volume of urine excreted in mL was reported at a dose of 100 mg/Kg; assay type: ADME; conditions: in vivo; how it was run: as §1
Rattus norvegicus [4] = test: Antihypertensive activity in SH rats, and mean arterial blood pressure was reported at a dose of 100 mg/Kg; assay type: functional, Artery; how it was run: as §1
Rattus norvegicus [5] = test: Antihypertensive activity determined as heart rate in SH rats, was reported at a dose of 100 mg/Kg; assay type: functional; how it was run: as §1
Rattus norvegicus [6] = test: Antihypertensive activity determined as heart rate in SH rats, was reported at a dose of 25 mg/Kg; assay type: functional; how it was run: as §1
[7] = Diuretic activity was determined expressed as Na+(sodium) excreted in milli equivalents was reported for a duration of 5 hours after administration of a dose of 100 mg/Kg; assay type: ADME, Urine; conditions: in vivo; how it was run: as §1
[8] = Diuretic activity was determined expressed as volume of urine excreted in mL was reported at a dose of 25 mg/Kg; assay type: ADME; conditions: in vivo; how it was run: as §1
Rattus norvegicus [9] = test: Diuretic activity was determined in SH rats expressed as K(+) (potassium) excreted in milli equivalents was reported for a duration of 5 hours after administration of a dose of 25 mg/Kg.; assay type: ADME, organism-based, Urine; conditions: in vivo; how it was run: as §1
[10] = Diuretic activity was determined expressed as Na+(sodium) excreted in milli equivalents was reported for a duration of 5 hours after administration of a dose of 25 mg/Kg; assay type: ADME, Urine; conditions: in vivo; how it was run: as §1
Rattus norvegicus [11] = test: Diuretic activity was determined in SH rats expressed as K(+) (potassium) excreted in milli equivalents was reported for a duration of 5 hours after administration of a dose of 100 mg/Kg.; assay type: ADME, organism-based, Urine; conditions: in vivo; how it was run: as §1
Rattus norvegicus [12] = test: Diuretic activity was determined in SH rats expressed as K(+) (potassium) excreted in milli equivalents was reported for a duration of 5 hours after administration of a dose of 100 mg/Kg; assay type: ADME, organism-based, Urine; conditions: in vivo; how it was run: as §1
Rattus norvegicus [13] = test: as §2; assay type: ADME, organism-based; conditions: in vivo; how it was run: as §1

| Diuretic activity (Rattus norvegicus [2]) [m equiv] | Diuretic activity [3] [mL] | Diuretic activity [7] [m equiv] | Diuretic activity [8] [mL] | Diuretic activity (Rattus norvegicus [9]) [m equiv] | Diuretic activity [10] [m equiv] | Diuretic activity (Rattus norvegicus [11]) [m equiv] | Diuretic activity (Rattus norvegicus [12]) [m equiv] | Diuretic activity (Rattus norvegicus [13]) [mL] | Structure (SMILES) | MABP (Rattus norvegicus [1]) [mmHg] | MABP (Rattus norvegicus [4]) [mmHg] | HR (Rattus norvegicus [5]) [beats min-1] | HR (Rattus norvegicus [6]) [beats min-1] |
| --- | --- | --- | --- | --- | --- | --- | --- | --- | --- | --- | --- | --- | --- |
| 0.16 | 16.4 |  |  |  |  |  |  |  | Clc1cccc(Cl)c1NC1=NCCN1 [CLONIDINE] | 113 | 102 | 180 | 220 |
| 0.48 | 19.3 | 1.9 |  |  |  |  |  |  | CN(C)/C=N/c1c(Cl)cc(NCc2cccc(Br)c2)cc1Cl |  | 120 | 350 |  |
|  |  |  | 19.3 | 0.45 | 1.86 |  |  |  | CN(C)/C=N/c1c(Cl)cc(NCc2ccc(N(C)C)cc2Br)cc1Cl | 115 |  |  | 280 |
|  | 25 | 1.93 |  |  |  | 0.59 |  |  | CN(C)/C=N/c1c(Cl)cc(NCc2cccc(F)c2)cc1Cl |  | 120 | 290 |  |
|  |  |  | 23.5 | 0.71 | 2.26 |  |  |  | CN(C)/C=N/c1c(Cl)cc(NCc2ccc(N(C)C)cc2F)cc1Cl | 155 |  |  | 400 |
|  |  |  | 13.8 | 0.42 | 1.34 |  |  |  | CN(C)/C=N/c1c(Cl)cc(NCc2cc(Cl)cc(Cl)c2)cc1Cl | 139 |  |  | 290 |
|  | 8.3 | 0.47 |  |  |  |  | 0.37 |  | COc1ccc(CNc2cc(Cl)c(/N=C/N(C)C)c(Cl)c2)cc1OC |  | 133 | 410 |  |
|  |  |  | 5.5 | 0.39 | 0.55 |  |  |  | CN(C)/C=N/c1c(Cl)cc(NCc2ccc(N(C)C)cc2)cc1Cl | 171 |  |  | 450 |
|  | 12.3 | 0.72 |  |  |  | 0.68 |  |  | CN(C)/C=N/c1c(Cl)cc(NCc2ccccc2O)cc1Cl |  | 150 | 340 |  |
|  |  | 0.66 |  |  |  | 0.62 |  | 9.5 | CC(=O)Nc1ccc(CNc2cc(Cl)c(/N=C/N(C)C)c(Cl)c2)cc1 |  | 150 | 340 |  |
|  | 7.3 | 0.46 |  |  |  | 0.5 |  |  | CN(C)/C=N/c1c(Cl)cc(NCc2ccc(-c3ccccc3)cc2)cc1Cl |  | 143 | 400 |  |
|  | 21.3 | 2.04 |  |  |  | 0.5 |  |  | CN(C)/C=N/c1c(Cl)cc(NCc2cccc(C(F)(F)F)c2)cc1Cl |  | 165 | 420 |  |
|  |  |  | 21.3 | 0.71 | 2.02 |  |  |  | CCN(CC)c1ccc(CNc2cc(Cl)c(/N=C/N(C)C)c(Cl)c2)cc1 | 153 |  |  | 400 |
|  | 13.2 | 1.63 |  |  |  | 0.65 |  |  | NS(=O)(=O)c1cc2c(cc1Cl)NCNS2(=O)=O [HYDROCHLOROTHIAZIDE] |  | 153 | 436 |  |
|  |  |  | 14 | 0.77 | 1.18 |  |  |  | CN(C)/C=N/c1c(Cl)cc(NCc2ccc(N(C)C)c(Br)c2)cc1Cl | 173 |  |  | 420 |
|  | 17.5 | 1.4 |  |  |  |  | 0.57 |  | COc1cc(CNc2cc(Cl)c(/N=C/N(C)C)c(Cl)c2)cc(OC)c1OC |  | 138 | 360 |  |
|  | 16.8 | 1.15 |  |  |  |  | 0.43 |  | COc1ccc(CNc2cc(Cl)c(/N=C/N(C)C)c(Cl)c2)cc1F |  | 113 | 320 |  |
